This is a sample that favours compounds with a hit; in the whole collection about 2.1% have one here.
Hck-Nef inh = human Hck-Nef kinase inhibition; inhibition, % at 20 µM; hit rate 0.68% among 220,000; Recombinant Hck-YEEI plus Nef, Z-Lyte FRET kinase assay; P08631;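 active = Hck-Nef kinase inhibition above about 50%, limit read from the data; inactive = inhibition below that limit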
Target sequence (P08631 whole entry, looked up): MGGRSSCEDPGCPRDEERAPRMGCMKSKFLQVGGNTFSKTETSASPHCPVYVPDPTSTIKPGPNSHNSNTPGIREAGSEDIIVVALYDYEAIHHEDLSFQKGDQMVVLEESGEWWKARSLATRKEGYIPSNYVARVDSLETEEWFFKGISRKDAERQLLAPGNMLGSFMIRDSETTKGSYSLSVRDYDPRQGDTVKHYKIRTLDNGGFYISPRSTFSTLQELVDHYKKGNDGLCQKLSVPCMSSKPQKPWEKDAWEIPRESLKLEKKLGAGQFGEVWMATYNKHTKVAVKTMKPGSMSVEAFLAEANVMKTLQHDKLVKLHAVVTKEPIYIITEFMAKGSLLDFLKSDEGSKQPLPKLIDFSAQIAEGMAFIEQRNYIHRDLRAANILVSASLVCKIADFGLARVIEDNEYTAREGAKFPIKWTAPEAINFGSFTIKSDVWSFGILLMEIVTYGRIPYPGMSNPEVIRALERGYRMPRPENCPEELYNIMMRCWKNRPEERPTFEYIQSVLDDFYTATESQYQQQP
TbHK1 inh = blocks Trypanosoma brucei hexokinase 1 activity; recombinant TbHK1, G6PDH-coupled NADH A340; inhibition, % at 10 µM; hit rate 0.11% among 220,000;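 active = inhibition of 50% or more in the single-dose primary screen; inactive = inhibition below 50%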
Runt-SMMHC FRET = Runt domain-CBFb-SMMHC interaction inhibition. inhibition, % at 20 µM. Q01196+Q13951. AID 1434. Cerulean-Runt/Venus-CBFb-SMMHC FRET ratio 530/480, 1 h. hit rate 0.74% among 220,000;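 active = mean inhibition across duplicate retests at 20 µM reaching about 50%, limit read from the data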;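 note: inhibitors lower the FRET ratio by blocking Runt binding to CBFb-SMMHC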
p97 ATPase inh = inhibitors of human p97 ATPase; P55072; recombinant p97 ATPase, Kinase-Glo ATP luminescence, 3 h; inhibition, % at 8 µM; hit rate 0.42% among 220,000; AID 1481; in the data active = inhibition above about 15%
Runt-CBFb FRET = blocks binding of human RUNX1 Runt domain to CBFb. Cerulean-Runt/Venus-CBFb FRET ratio 530/480, 1 h. inhibition, % at 20 µM. hit rate 0.46% among 220,000. AID 1496;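 active = inhibition over about 50% at 20 µM in the single-dose screen, limit read from the data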
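Assay system: Cerulean-tagged RUNX1 Runt domain (FRET donor) fusion protein / Amount: 100 nM each of Venus-CBFb and Cerulean-Runt domain / Medium: Tris buffer pH 7.5 with salts and BSA / Also added: Venus-CBFb 100 nM / Schedule: 1 h complex formation plus 1 h compound treatment, room temperature / Signal: FRET fluorescence / Read-out: loss of energy transfer signal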
RanGTP-Impb inh = disruptors of Ran-importin-beta complex formation – biochemical, FRET, CFP-Ran, YFP-importin-beta, homogeneous, primary screen; cell-free CFP-Ran/YFP-importin-beta FRET ratio; inhibition, % (no concentration beside the values); hit rate 1.1% among 300,000;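 active = more than half of the replicate wells show a fall in the fluorescence ratio signal beyond about 16%, limit read from the data, passing the limit was not always enough; inconclusive = exactly half of the replicate wells pass the set limit; inactive = fewer than half of replicates pass the limit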
p97 confirm = confirmation of human p97 ATPase inhibitors. shares compounds with p97 ATPase inh. inhibition, % at 8 µM. hit rate 44% among 760. recombinant p97 ATPase, Kinase-Glo ATP luminescence;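 active = percent inhibition of p97 ATPase above a set limit, the primary screen's mean plus 3 SD, cut at about 15% in these data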
Large screens that a line does not name were inactive (follow-up assays come after a bar, where shown).

C#CCOCCOCCOCCNc1nc(N2CCN(C(=O)[C@H]([C@@H](C)CC)n3cc([C@@H](N)Cc4ccc(O)cc4)nn3)CC2)nc(N2CCN(C(=O)[C@H](Cc3ccc(O)cc3)n3cc([C@@H](N)CC(C)C)nn3)CC2)n1	none
COc1cc2c(cc1NC(=O)CSc1nnc(Cc3cccs3)n1C)oc1ccccc12	p97 ATPase inh 22 | p97 confirm 17
COc1cccc(N(CC(=O)NC2CCCC2)C(=O)CCC(=O)Nc2cc(C)on2)c1	none (no result: Hck-Nef inh, TbHK1 inh, Runt-SMMHC FRET, p97 ATPase inh, Runt-CBFb FRET)
O=C(NCCC1CCCCN1S(=O)(=O)c1cccs1)C(=O)NCc1ccccc1 (configuration not stated)	none (no result: Hck-Nef inh, TbHK1 inh, Runt-SMMHC FRET, p97 ATPase inh, Runt-CBFb FRET)
Cc1ccc(-c2cc(NC(=O)CCl)n(-c3ccccc3)n2)cc1	p97 ATPase inh 24 | p97 confirm 25
C#CCOCCOCCOCCNc1nc(N2CCN(C(=O)[C@H]([C@@H](C)CC)n3cc([C@@H](N)Cc4ccc(O)cc4)nn3)CC2)nc(N2CCN(C(=O)[C@H]([C@@H](C)CC)n3cc([C@@H](N)CC(C)C)nn3)CC2)n1	p97 ATPase inh 18.4 | p97 confirm inactive
CNC(=O)c1c(NC(=O)c2ccco2)sc2c1CCC2	none (no result: Hck-Nef inh, TbHK1 inh, Runt-SMMHC FRET, p97 ATPase inh, Runt-CBFb FRET)
O=C(Nc1ccc(Nc2ccncc2)cc1)c1ccc(Nc2ccnc3ccc([N+](=O)[O-])cc23)cc1	Runt-SMMHC FRET 56.6, p97 ATPase inh 34.5 | p97 confirm 24.0
CCNC(=O)CSc1nc2ccccc2c(=O)n1CCCOC(C)C	none
CC[N+]1(C)CCC(=C2c3ccccc3CC(=O)c3sccc32)CC1 (configuration not stated)	none
NC(=O)c1sc2nc(-c3ccco3)ccc2c1N	p97 ATPase inh 24.3 | p97 confirm inactive
CCOC(=O)N1CCC(NC(=O)c2ccc(Cl)cc2)CC1	none
O=C(CCc1ccccc1)NC(c1cccs1)c1cc(Cl)c2cccnc2c1O (configuration not stated)	p97 ATPase inh 19.4 | p97 confirm inactive
COc1cc(NC(=O)c2cc(-c3ccc(C)cc3)on2)cc(OC)c1OC	none (no result: Hck-Nef inh, TbHK1 inh, Runt-SMMHC FRET, p97 ATPase inh, Runt-CBFb FRET)
N#Cc1c(NC(=O)c2ccccc2Cl)n(Cc2ccccc2)c2nc3ccccc3nc12	Runt-SMMHC FRET 111, p97 ATPase inh 38 (no result: RanGTP-Impb inh) | p97 confirm 47
O=C1NC(=O)/C(=C/c2cccc(O)c2)N1	p97 ATPase inh 19.1 | p97 confirm inactive
O=C(Nc1ccc(Cl)cn1)C1C(c2ccccc2)C1(Cl)Cl (configuration not stated)	p97 ATPase inh 17 | p97 confirm 23
CCOc1ccc(N=NC2C(=O)N(C(N)=S)N=C2C)cc1 (configuration not stated)	none (no result: Hck-Nef inh, TbHK1 inh, Runt-SMMHC FRET, p97 ATPase inh, Runt-CBFb FRET)
CSC1=NC(=O)/C(=C\c2cccc3ccccc23)S1	p97 ATPase inh 15.2 (no result: RanGTP-Impb inh) | p97 confirm inactive
C[N+]1(C)CCC(=C2c3ccccc3CC(=O)c3sccc32)CC1	p97 ATPase inh 19.2 | p97 confirm inactive
Cc1cc2c(N)cccc2nn1	p97 ATPase inh 32 | p97 confirm inactive
Oc1ccc2ccccc2c1C=NC12CN3CCN(CN(C3)C1)C2	p97 ATPase inh 20 | p97 confirm 21
Cn1c(C(=O)NCc2ccccn2)cc2c(=O)n(C)c3ccccc3c21	p97 ATPase inh 24.7 | p97 confirm inactive
NC1=NC2(CCCCC2)N(c2cccc(Cl)c2)C(N)=N1	p97 ATPase inh 25, RanGTP-Impb inh inconclusive | p97 confirm inactive
Cc1nn2c(-c3cccc(NC(=O)CN4CCOCC4)c3)nnc2c2ccccc12	RanGTP-Impb inh inconclusive (no result: Runt-SMMHC FRET, Runt-CBFb FRET)
COC(=O)Cc1c(C)c2ccc(OCC(C)=O)c(C)c2oc1=O	none
O=C(CSc1ccc(F)cc1)Nc1ccc(Br)cc1	none
CCOC(=O)c1ccc(N2C(=O)c3n[nH]c(C)c3C2c2cccnc2)cc1 (configuration not stated)	none
Cc1cc(C)n(CCCNC(=O)CCNS(=O)(=O)c2ccccc2C(F)(F)F)n1	none (no result: Hck-Nef inh, TbHK1 inh, Runt-SMMHC FRET, p97 ATPase inh, Runt-CBFb FRET)
COC(=O)Cc1nc(Nc2ccccc2)sc1C	p97 ATPase inh 20 | p97 confirm inactive
Cc1cc(C)n2nc(SCCOc3ccccc3F)nc2n1	none
CC#CC#Cc1cccc(=O)o1	p97 ATPase inh 29.2 | p97 confirm 23.2
CCOC(=O)c1[nH]c2ccc(Br)cc2c1NC(=O)CCN1CCCC(C)C1 (configuration not stated)	p97 ATPase inh 16.5 | p97 confirm inactive
CN=C(N)NC(=O)Nc1c(C)cccc1C	p97 ATPase inh 15 | p97 confirm inactive
COCC1CCCCN1Cc1cn[nH]c1-c1ccc2cc(OC)ccc2c1 (configuration not stated)	p97 ATPase inh 17 (no result: RanGTP-Impb inh) | p97 confirm inactive
OC(CNCCC1C=Nc2ccccc21)Cn1c2ccc(Cl)cc2c2cc(Cl)ccc21 (configuration not stated)	p97 ATPase inh 26 | p97 confirm 26
O=C(CCl)Nc1cc(-c2ccccc2)nn1-c1ccccc1	p97 ATPase inh 20 | p97 confirm 32
O=C(Nc1ccc(-c2nc3ccc(NC(=O)c4cccs4)cc3[nH]2)cc1)c1cccs1	none
Cc1nn(-c2ccccc2)c(Cl)c1/C=N/NC(=O)c1[nH]ncc1Br	none (no result: Hck-Nef inh, TbHK1 inh, Runt-SMMHC FRET, p97 ATPase inh, Runt-CBFb FRET)
S=C(Nc1ccccc1)Nc1nc2ccccc2n1CCOc1ccccc1	none
CC(=O)c1ccc(NC(=O)CCC(=O)N2CC(C)Oc3ccc(C)cc32)cc1 (configuration not stated)	none (no result: Hck-Nef inh, TbHK1 inh, Runt-SMMHC FRET, p97 ATPase inh, Runt-CBFb FRET)
CC(C)(C)c1cc(C(=O)NNc2cc(C(F)(F)F)ccc2Cl)n(Cc2ccccc2)n1	none
Cc1[nH]c2ccccc2c1/C=N/Nc1cccc(C(=O)O)c1	p97 ATPase inh 18.5 | p97 confirm 19.1
Cn1cc(C(=O)Nc2ccc(F)c(Cl)c2)cn1	none
COc1ccc(C(=O)N2CCC3(CC2)NCCc2[nH]cnc23)cc1OC	none (no result: Hck-Nef inh, TbHK1 inh, Runt-SMMHC FRET, p97 ATPase inh, Runt-CBFb FRET)
CC(Sc1nc2scc(-c3ccccc3)c2c(=O)[nH]1)C(=O)NC(N)=O (configuration not stated)	p97 ATPase inh 15 | p97 confirm 24
Cc1ccc(-c2nn(-c3ccccc3)cc2CO)cc1	none (no result: Hck-Nef inh, TbHK1 inh, Runt-SMMHC FRET, p97 ATPase inh, Runt-CBFb FRET)
O=C(NCCc1ccccc1)c1cc(=O)[nH]c2ccccc12	none
